Results published in the array DNA melting data of Ke et al. (doi:10.1101/2024.01.08.574731).

Key:
[1] = melting temperature; fluorescence melt of hairpins on a sequencing array, two-state fit, raised by 9.35 °C to match UV melts; conditions: sodium 0.088 M
Method in brief: (§1)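 Folding enthalpy and melting temperature were estimated with bootstrapped two-state fits and combined across four replicates by inverse-variance weighting, with fitted temperatures raised by 9.35 °C to match UV melts. The data were Cy3 fluorescence of library hairpins, with annealed Cy3 and quencher oligos, on a sequenced MiSeq flow cell in 50 mM Na-HEPES pH 8.0, 25 mM NaCl, imaged in 2.5 °C steps up to 60 °C and normalised to pre-quench Cy3 and control constructs.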

[2] = folding enthalpy; higher = less favourable; fluorescence melt of hairpins on a sequencing array, two-state fit; conditions: sodium 0.088 M
Method in brief: as §1

| Sequence | Tm [1] [°C] | folding enthalpy [2] [kcal/mol] |
| --- | --- | --- |
| GCGTATGGAAACATACAC (.(((((....))))).) | 36.7 | -15.8 |
| GATCGATCATCGATC ((((((...)))))) | 50.5 | -33.2 |
| GGACGAGCGAAAGCTTCC (((..(((....)))))) | 29.5 | -9.29 |
| TTTCCGAAAGGAAA (((((....))))) | 49.3 | -19 |
| GATCAACTCTTGATC ((((((...)))))) | 42.3 | -35.7 |
| GCCCTGCGAAAGCTAGGC (((..((....))..))) | 55.2 | -20.3 |
| GATCCCGGAGGGGATC ((((((....)))))) | 65.8 | -19.4 |
| GTCTCAGGAAACCGAGAC (((((.(....).))))) | 45.7 | -30.8 |
| GACTACCGAAAGGTGTC (((.(((....)))))) | 49.6 | -21.6 |
| GCGACAGGAAACTATCGC ((((.((....)).)))) | 43.7 | -31.9 |
| GTTCAGGGAAACTTGAGC (.(((.(....).))).) | 30.2 | -18.4 |
| GATCGACTCATCGATC ((((((....)))))) | 51.8 | -41.7 |
| GTATCAGGAAACTGATGC (.(((((....))))).) | 45 | -24.8 |
| GTGTGACGAAAGTCGCAC (((.(((....))).))) | 65.9 | -42.5 |
| GATCCGGTACCGGATC ((((((....)))))) | 64.5 | -43.4 |
| GTAAAAACGAAAGTTTAC (((..(((....)))))) | 27.8 | -11.4 |
| GCATTCCGAAAGGACTGC (((.(((....))).))) | 50.8 | -22.2 |
| GATCATTTTCATGATC ((((((....)))))) | 47.6 | -31.1 |
| GGGTAACGAAAGTTGCCC (((.(((....))).))) | 59.6 | -49.4 |
| GCCCACGAAAGTGGCGGC ((((((....)))..))) | 57.6 | -14 |
| GCCCAAGCGAAAGCTGGC (((..(((....)))))) | 53.6 | -17.6 |
| GGGCAGGGAAACCCACCC (((..((....))..))) | 34.8 | -24.5 |
| GATGGACCGAAAGGTATC (((..(((....)))))) | 26.8 | -11.1 |

| Sequence | Tm [1] [°C] | folding enthalpy [2] [kcal/mol] |
| --- | --- | --- |
| GACTTGGGAAACTGAGTC ((((..(....)..)))) | 33.5 | -32 |
| GATCTGATATCAGATC ((((((....)))))) | 51 | -40.1 |
| GTGTACGAAAGTAAGCAC ((((((....)))..))) | 33.4 | -21.3 |
| GTCTACGAAAGTACTGAC ((((((....)))..))) | 28.9 | -10.8 |
| GATCTGGACTCAGATC ((((((....)))))) | 53.1 | -46.3 |
| GCAATGCGAAAGCCTCGC ((.(.((....)).).)) | 31.5 | -10.9 |
| GGATGTGGAAACACACCC ((.((((....)))).)) | 44.3 | -27 |
| GATTCCGAAAGGAGTATC ((((((....)))..))) | 27.1 | -15.7 |
| GCGATGCGAAAGCACAGC ((..(((....)))..)) | 52 | -19.2 |
| ATCTCGAAAGAGAT (((((....))))) | 51.1 | -20.9 |
| GAGTTAGGAAACCAACTC (((((.(....).))))) | 35.4 | -32.5 |
| GATCAACGCTTTGATC ((((((....)))))) | 46.4 | -44.1 |
| GAGGGAGGAAACTCCCTC (((((((....))))))) | 62.9 | -41.1 |
| GCGTGGCGAAAGCTGCGC (((..((....))..))) | 67.9 | -40.4 |
| GCTCTGCGAAAGCGTAGC (((..((....))..))) | 38.2 | -17.6 |
| GATCAAAGGGTTGATC ((((((....)))))) | 39.1 | -28.3 |
| GCTACCGAAAGGTCCAGC ((((((....)))..))) | 29 | -11.4 |
| GGTCGACGAAAGTCACC (((.(((....)))))) | 50.9 | -16.2 |
| GCAGGTGGAAACACCCGC ((.((((....)))).)) | 50 | -23.4 |
| GTCTCAACGAAAGTTGAC (((..(((....)))))) | 30.5 | -10.7 |
| GCGTTCCGAAAGGACCGC (((.(((....))).))) | 58.4 | -46.4 |
| GGGTTGGGAAACCGACCC ((((.((....)).)))) | 58.4 | -45.4 |
| GAGGCGGGAAACCGTCTC (((.(((....))).))) | 56.8 | -38.3 |

| Sequence | Tm [1] [°C] | folding enthalpy [2] [kcal/mol] |
| --- | --- | --- |
| GTTGGGGGAAACCTCAAC ((((.((....)).)))) | 47.8 | -32 |
| GATCCCGAAAGGGATATC ((((((....)))..))) | 52 | -15.6 |
| GATCCTATGAGGATC ((((((...)))))) | 53.7 | -34.7 |
| CGGGCGGAAACGCACCG ((((((....))).))) | 60.4 | -16.9 |
| GGCTTTGGAAACAAAGCC (((((((....))))))) | 68.3 | -34.1 |
| GCGTAGCGAAAGCTCGGC ((..(((....)))..)) | 39.9 | -7.84 |
| GCGCTCCGAAAGGACGC (((.(((....)))))) | 60 | -33.6 |
| GCGTCTGTACGC ((((....)))) | 53.3 | -26.2 |
| GATCAGAAGTCTGATC ((((((....)))))) | 49 | -30 |
| CGAACGGAAACGTGTTCG ((((((....)))..))) | 42.6 | -26.7 |
| GGGAACGGAAACGTTCTC (.(((((....))))).) | 52.9 | -18.2 |
| GGCGATGGAAACGTCGCC (((((.(....).))))) | 64.6 | -48.7 |
| GAAATAGAAATATTTC ((((((....)))))) | 32.7 | -21.9 |
| GATCACCCTTGTGATC ((((((....)))))) | 54.9 | -43.7 |
| GCGGAGACGAAAGTCCGC (((..(((....)))))) | 58.5 | -32 |
| GTCGTAGGAAACTACAAC ((.((((....)))).)) | 30 | -21 |
| GTGTCGGGAAACCGATAC ((.((((....)))).)) | 52.1 | -28.6 |
| GATTAGCGAAAGCTGATC (((.(((....))).))) | 51.1 | -31 |
| GATCCTCAAAAGGATC ((((((....)))))) | 51.3 | -32.5 |
| GATCGTGTTTACGATC ((((((....)))))) | 57.5 | -41.4 |
| GGGCGCGGAAACACGCCC (((((.(....).))))) | 66.5 | -34 |
| GACATACCGAAAGGTGTC (((..(((....)))))) | 41.3 | -18.2 |
| GCACCACGAAAGTGATGC (((.(((....))).))) | 55.7 | -36.5 |

| Sequence | Tm [1] [°C] | folding enthalpy [2] [kcal/mol] |
| --- | --- | --- |
| GAGAACCCGAAAGGGCTC (((..(((....)))))) | 34.9 | -13.9 |
| GAATTTGGAAACAAATCC (.(((((....))))).) | 29.2 | -13.9 |
| GATCTGGGGCAGATC ((((((...)))))) | 46.5 | -29.4 |
| GCATTCGAAAGAATTTGC ((((((....)))..))) | 30.2 | -16.9 |
| GATCGTGGAAACGATC ((((((....)))))) | 61 | -32.5 |
| GTTCACGAAAGTGGGAAC ((((((....)))..))) | 35.4 | -13.3 |
| GATCTGCACCAGATC ((((((...)))))) | 47.9 | -41.8 |
| GTAGCTCGAAAGAGGTAC (((.(((....))).))) | 56.7 | -38 |
| GTGGTCGAAAGACACAC ((((((....))).))) | 50.3 | -26.6 |
| GAAACACGAAAGTGGTTC (((.(((....))).))) | 55 | -44.3 |
| GCACAGTCGAAAGACTGC (((..(((....)))))) | 39.3 | -8.86 |
| CGCGCGGAAACGCTCGCG ((((((....)))..))) | 52.5 | -23.4 |
| CGAGCGGAAACGCCGTCG ((((((....)))..))) | 55 | -15.5 |
| GATCCGCGACGGATC ((((((...)))))) | 57.9 | -39 |
| GTGATCGGAAACGATCGC (.(((((....))))).) | 57.6 | -36.4 |
| GTGGTAGGAAACTGCCAC ((((.((....)).)))) | 54.1 | -50 |
| GTTAGACGAAAGTCCAAC (((.(((....))).))) | 38 | -17.3 |
| GCCGGGCGAAAGCGTGGC (((..((....))..))) | 65.9 | -36.4 |
| GCAGCACGAAAGTGATGC (((.(((....))).))) | 69 | -36.2 |
| GATCAGGCCGCTGATC ((((((....)))))) | 51.8 | -41.3 |
| GATCACATGGGTGATC ((((((....)))))) | 56.4 | -45.1 |
| GCCCTGCGAAAGCGGTGC ((.(.((....)).).)) | 48 | -20.2 |
| GGTCGCGAAAGCGAAACC ((((((....)))..))) | 50 | -11.9 |
